Usually inhibition stands for the drop in the measured response relative to a control, in per cent. As usually defined, the EC50 is the midpoint of the concentration-response curve. By Ki is commonly meant a measure of affinity in units of concentration, obtained from inhibition or displacement. Higher therefore signals lower affinity.

The source of these data is ChEMBL document CHEMBL3112497, “Functionally Optimized Neuritogenic Farinosone C Analogs: SAR-Study and Investigations on Their Mode of Action” (ACS Med Chem Lett, 2014).

The source made the active and inactive calls. The rule behind the calls is not given here.

Series [1] is described as follows: Cytotoxicity against rat PC12 cells at 50 uM. Format: cell-based. The settings on record: pc-12, 50 µM.
Series [2] concerns PC-12. Kind of series: Neuritogenic activity in rat PC12 cells assessed as induction of neuronal differentiation at 5 uM after 2 days by Giemsa staining-based phase contrast microscopic analysis. Format: functional, cell-based. An outline of the steps:
(§1)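 PC12 neurite outgrowth assay (modified procedure) with 2-day incubation; compounds at 50, 20, 10, 5 or 1 μM. Positive control NGF 20 ng mL-1, solvent control DMSO 0.1%. Mean ± SEM, n = 3; unpaired t test, 95% confidence interval.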

Series [3] concerns PC-12. Description: Neuritogenic activity in rat PC12 cells assessed as induction of neuronal differentiation at 50 uM after 2 days by Giemsa staining-based phase contrast microscopic analysis. It counts as functional, cell-based. The essentials:
as §1

In series [4] the test system is U-937. Kind of series: Inhibition of anandamide membrane transporter in human U937 cells assessed as inhibition of [3H]-AEA uptake at 10 uM preincubated for 10 to 30 mins followed by [3H]-AEA addition measured after 5 mins by liquid scintillation counting analysis relative to control. Format: cell-based.
For series [5], the target named is T1, Fatty-acid amide hydrolase 1 (Homo sapiens) (UniProt O00519).
T1 sequence (whole entry): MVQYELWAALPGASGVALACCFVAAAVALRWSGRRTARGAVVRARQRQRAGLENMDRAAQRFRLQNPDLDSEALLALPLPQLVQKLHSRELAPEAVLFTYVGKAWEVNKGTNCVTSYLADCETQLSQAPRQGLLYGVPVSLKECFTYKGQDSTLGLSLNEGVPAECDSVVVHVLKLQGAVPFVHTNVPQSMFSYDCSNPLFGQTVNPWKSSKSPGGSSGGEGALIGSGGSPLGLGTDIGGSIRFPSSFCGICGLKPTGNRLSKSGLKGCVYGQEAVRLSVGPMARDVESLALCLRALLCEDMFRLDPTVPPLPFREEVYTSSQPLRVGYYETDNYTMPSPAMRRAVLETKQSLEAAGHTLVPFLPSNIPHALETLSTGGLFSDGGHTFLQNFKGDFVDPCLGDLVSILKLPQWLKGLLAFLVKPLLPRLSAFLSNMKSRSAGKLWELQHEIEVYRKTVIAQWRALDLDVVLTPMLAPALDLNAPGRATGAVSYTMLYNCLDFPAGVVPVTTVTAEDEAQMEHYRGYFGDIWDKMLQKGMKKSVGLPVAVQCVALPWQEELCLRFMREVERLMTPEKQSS
Kind of series: Inhibition of FAAH (unknown origin) at 1 uM. An outline of the steps:
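FAAH activity measured with compounds at 1 μM.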

The subject of series [6] is PC-12. Description: Neuritogenic activity in rat PC12 cells assessed as induction of neuronal differentiation at 10 uM after 2 days by Giemsa staining-based phase contrast microscopic analysis. It counts as functional, cell-based. An outline of the steps:
as §1

Series [7] in a line: Inhibition of anandamide membrane transporter in human U937 cells assessed as inhibition of [3H]-AEA uptake preincubated for 10 to 30 mins followed by [3H]-AEA addition measured after 5 mins by liquid scintillation counting analysis. Format: cell-based. Particulars: u-937. The essentials: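 [3H]AEA transport in human U937 leukemic monocyte lymphoma cells; EC50 and maximal inhibition taken from concentration-dependent curves, n = 3–5.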

Series [8] has as its system PC-12. Description: Neuritogenic activity in rat PC12 cells at 100 nM. It counts as functional, cell-based.
Series [9] can be described thus: Cytotoxicity against rat PC12 cells at 10 uM. Format: cell-based. The settings on record: pc-12, 10 µM.
Series [10] deals with PC-12. Description: Neuritogenic activity in rat PC12 cells assessed as induction of neuronal differentiation at 1 uM after 2 days by Giemsa staining-based phase contrast microscopic analysis. Format: functional, cell-based. An outline of the steps:
as §1

Series [11] in a line: Cytotoxicity against rat PC12 cells at 1 uM. Particulars: pc-12, 1 µM. Format: cell-based.
Series [12] relates to PC-12. Description: Neuritogenic activity in rat PC12 cells assessed as induction of neuronal differentiation at 20 uM after 2 days by Giemsa staining-based phase contrast microscopic analysis. It counts as functional, cell-based. The essentials:
as §1

For the next series, the target named is Cannabinoid receptor 1 (Homo sapiens, UniProt P21554). Description: Displacement of [3H]-CP55940 from human CB1 receptor expressed in CHO cell membranes after 90 mins by scintillation counting analysis. An outline of the steps: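 Membranes from CHO cells stably transfected with human CB1 incubated 90 min at 30 °C with varying compound concentrations and 0.5 nM [3H]-CP55940; WIN55,212-2 as positive control. Mean ± SD, n = 2–3.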

Series [13] relates to U-937. Kind of series: Potency index, ratio of UCM707 EC50 to compound EC50 for anandamide membrane transporter in human U937 cells. Format: cell-based.
Series [14] deals with PC-12. Description: Neuritogenic activity in rat PC12 cells in presence of CB1 antagonist rimonabant/AM251. Format: functional, cell-based. An outline of the steps:
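PC12 cells co-treated with the CB1 antagonists rimonabant (1 μM and 100 nM) or AM251 (3 μM and 100 nM) alongside the differentiation-inducing compound, in the neurite outgrowth assay.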

Cannabinoid receptor 1, sequence (P21554 whole entry): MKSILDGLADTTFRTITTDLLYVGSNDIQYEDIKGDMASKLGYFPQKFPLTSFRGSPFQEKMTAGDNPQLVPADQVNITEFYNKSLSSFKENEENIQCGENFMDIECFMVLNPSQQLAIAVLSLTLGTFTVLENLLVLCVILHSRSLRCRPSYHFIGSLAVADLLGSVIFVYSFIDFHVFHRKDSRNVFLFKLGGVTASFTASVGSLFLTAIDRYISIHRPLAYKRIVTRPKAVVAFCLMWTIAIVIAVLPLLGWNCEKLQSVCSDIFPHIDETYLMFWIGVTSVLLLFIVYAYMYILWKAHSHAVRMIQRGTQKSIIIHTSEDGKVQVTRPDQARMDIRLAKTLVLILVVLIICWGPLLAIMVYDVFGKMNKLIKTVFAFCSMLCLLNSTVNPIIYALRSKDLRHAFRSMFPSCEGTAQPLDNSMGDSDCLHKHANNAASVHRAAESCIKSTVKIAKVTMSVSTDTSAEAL

In the case of `CCC(=O)NCCc1ccc(O)c(O)c1`, in series [1], the Activity entry is given as “Toxic”. In addition, in the series on PC-12 [2], the outcome was inactive.
As to `CCCCCCCCC(=O)N[C@H](CO)Cc1ccc(O)cc1`, in the series on PC-12 [3], the outcome was inactive.
As for `CCC(=O)N[C@@H](Cc1ccc(O)cc1)C(=O)O`, the inhibition with U-937 [4] was found to be 20%. The inhibition result in [5] is “Active”. Moreover, the outcome in the series with PC-12 [3] was Active.
As for `CCC(=O)NCCc1ccc(O)cc1`, in series [1], the Activity result is reported as “Toxic”. Further, the result in the series with PC-12 [3] was inactive.
`O=C(CCCCCCCCCCCCCCO)N[C@H](CO)Cc1ccc(O)cc1`: the Imax with U-937 [4] was found to be 73%. Also, the outcome with PC-12 [6] was inactive. The EC50 in [7] amounted to 757 nM.
As for `CCC(=O)N[C@H](CO)Cc1ccc(OC(=O)CC)cc1`, the result with PC-12 [3] was inactive.
Regarding `CCCCC/C=C\C/C=C\C/C=C\C/C=C\CCC(C)C(=O)NCCF` (configuration not stated), the outcome in the series with PC-12 [8] was inactive.
On to `CC/C=C\C/C=C\C/C=C\CCCCCCCCN[C@H](CO)Cc1ccc(O)cc1`, for which the Imax in the series on U-937 [4] is 60%. The Activity result in [9] is “Toxic”; in series [11] it was “Non-toxic”. The result in the series on PC-12 [10] was inactive. In addition, the EC50 in series [7] was 966 nM.
`CCC(=O)N[C@H](COC)Cc1ccc(O)cc1`: the result with PC-12 [3] was inactive.
Still for that read-out and setting: the same measure for `CCC(=O)N[C@@H](CO)Cc1ccc(O)cc1`: “inactive”.
As for `CCCCC/C=C\C/C=C\CCCCCCCCN[C@H](CO)Cc1ccc(O)cc1`, in the series with U-937 [4], the Imax was 51%. Moreover, the Activity entry in series [9] is recorded as “Toxic”; in series [11] it was “Non-toxic”. For the same molecule, the outcome in the series with PC-12 [10] was inactive. In addition, in [7], the EC50 was determined as 975 nM.
On to `CCC(=O)N[C@H](COC(=O)CC)Cc1ccc(O)cc1`, for which the outcome in the series on PC-12 [3] was inactive.
For the molecule `CC(C)C(=O)N[C@H](CO)Cc1ccc(O)cc1`, in the series on PC-12 [3], the result was inactive.
For the molecule `CCC(=O)N[C@H](COC)Cc1ccc(OC)cc1`, the inhibition in the series with U-937 [4] came out at 20%. The inhibition result in series [5] was “Active”. Moreover, the outcome with PC-12 [3] was inactive.
Consider `CC(/C=C/C(=O)NC(CO)Cc1ccc(O)cc1)=C\C(C)CC(=O)O` (configuration not stated), for which the outcome in the series with PC-12 [12] was Active.
`O=C(CCCc1cn(C23CC4CC(CC(C4)C2)C3)nn1)N[C@H](CO)Cc1ccc(O)cc1`: the outcome in the series with PC-12 [3] was inactive.
On to `O=C(CCC(=O)N[C@@H](CO)Cc1ccc(O)cc1)N[C@H](CO)Cc1ccc(O)cc1`, for which, in the series with U-937 [4], the inhibition amounted to 20%. The inhibition result in series [5] is “Active”. Moreover, the result in the series with PC-12 [3] was Active.
For the molecule `CCCCC/C=C\C/C=C\C/C=C\C/C=C\CCCC(=O)NCCc1ccoc1`, in the series with U-937 [4], the Imax came out at 80%. The EC50 in [7] is 1800 nM.
In the case of `CCCN[C@H](CO)Cc1ccc(O)cc1`, in the series on PC-12 [3], the result was inactive.
Still for that read-out and setting: the value for `CC(C)(C)C(=O)N[C@H](CO)Cc1ccc(O)cc1` was “inactive”.
On to `O=C(N[C@H](CO)Cc1ccc(O)cc1)c1ccccc1`, for which the Activity entry in series [1] is “Non-toxic”. The inhibition in the series on U-937 [4] is 20%. The inhibition result in series [5] was “Active”.
As to `O=C(CCCCCCCO)N[C@H](CO)Cc1ccc(O)cc1`, the inhibition with U-937 [4] amounted to 20%. Besides, the inhibition entry in series [5] is “Active”. Moreover, the result in the series with PC-12 [6] and in the series on PC-12 [3] was Active.
For `OCCCCCCCCCCCCCCCN[C@H](CO)Cc1ccc(O)cc1`, the Activity result in series [9] is “Toxic”; in [11] it was “Non-toxic”. On Cannabinoid receptor 1, this molecule yielded a Ki of 530 nM. Also, the outcome in the series with PC-12 [10] was inactive.
`CCC(=O)N[C@H](CO)Cc1ccc(O)cc1`: the result in the series on PC-12 [3] was Active.
Regarding `CCCCCCCCCCCCCCCCN[C@H](CO)Cc1ccc(O)cc1`, the Activity result in series [9] is “Toxic”; in series [11], “Non-toxic”. Moreover, in the series with PC-12 [10], the outcome was inactive.
As to `CCCCC/C=C\C/C=C\CCCCCCCC(=O)N[C@H](CO)Cc1ccc(O)cc1`, the Ratio EC50 in the series with U-937 [13] was 10. Besides, in the series on U-937 [4], the Imax was determined as 52%. The molecule also gave a Ki on Cannabinoid receptor 1 of 810 nM. Further, the result with PC-12 [6] and in the series on PC-12 [14] was Active. Besides, the EC50 in [7] amounted to 228 nM.
For `CCC(=O)N[C@H](CO)Cc1ccccc1`, the result in the series with PC-12 [3] was inactive.
On the same count and under the same terms, the same measure for `CCC(=O)N[C@H](CO)Cc1ccc(OC)cc1`: “inactive”.
